Laboratory results published in ChEMBL document CHEMBL5247578, “Effective synthesis of benzimidazoles-imidazo[1,2-a]pyrazine conjugates: A comparative study of mono-and bis-benzimidazoles for antitumor activity” (Eur J Med Chem, 2019).

Assays:
[1] = tested on: SW-620; assay: Antiproliferative activity against human SW620 cells assessed as cell growth at 0.0001 M incubated for 48 hrs by SRB assay relative to control; format: functional; conditions: read-out: Activity
[2] = tested on: RPMI-8226; assay: Antiproliferative activity against human RPMI-8226 cells assessed as cell growth inhibition by measuring lethal concentration incubated for 48 hrs by sulforhodamine B assay; format: functional; conditions: read-out: LC50 (the source's name)
[3] = tested on: SK-OV-3; assay: Antiproliferative activity against human SK-OV-3 cells assessed as cell growth at 0.00000001 M incubated for 48 hrs by SRB assay relative to control; format: functional; conditions: dose 10 nM, read-out: Activity
[4] = tested on: LOX IMVI; assay: Antiproliferative activity against human LOX IMVI cells assessed as cell growth at 0.00000001 M incubated for 48 hrs by SRB assay relative to control; format: functional; conditions: dose 10 nM, read-out: Activity
[5] = tested on: HCC 2998; assay: Antiproliferative activity against human HCC 2998 cells assessed as cell growth inhibition by measuring lethal concentration incubated for 48 hrs by sulforhodamine B assay; format: functional; conditions: read-out: LC50 (the source's name)
[6] = tested on: MDA-MB-468; assay: Antiproliferative activity against human MDA-MB-468 cells assessed as cell growth at 0.000001 M incubated for 48 hrs by SRB assay relative to control; format: functional; conditions: read-out: Activity
[7] = tested on: MDA-MB-468; assay: Antiproliferative activity against human MDA-MB-468 cells assessed as cell growth at 0.0001 M incubated for 48 hrs by SRB assay relative to control; format: functional; conditions: read-out: Activity
[8] = tested on: PC-3; assay: Antiproliferative activity against human PC-3 cells assessed as cell growth at 0.00001 M incubated for 48 hrs by SRB assay relative to control; format: functional; conditions: read-out: Activity
[9] = tested on: T47D; assay: Antiproliferative activity against human T47D cells assessed as cell growth at 0.0001 M incubated for 48 hrs by SRB assay relative to control; format: functional; conditions: read-out: Activity
[10] = tested on: NCI-H322M; assay: Antiproliferative activity against human NCI-H322M cells assessed as cell growth at 0.0000001 M incubated for 48 hrs by SRB assay relative to control; format: functional; conditions: dose 100 nM, read-out: Activity
[11] = tested on: U-251; assay: Antiproliferative activity against human U-251 cells assessed as cell growth inhibition by measuring lethal concentration incubated for 48 hrs by sulforhodamine B assay; format: functional; conditions: read-out: LC50 (the source's name)
How it was run: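 NCI-60 five-dose screen (10^-4 to 10^-8 M, 10-fold dilutions; DMSO stocks). Cells in RPMI 1640 with 5% FBS and 2 mM L-glutamine, preincubated 24 h, then exposed 48 h at 37 °C, 5% CO2. Fixed with cold TCA, stained with 0.4% SRB, absorbance read at 515 nm. Time-zero plates used as reference. LC50 taken from [(Ti-Tz)/Tz]×100 […].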

[12] = tested on: SNB-19; assay: Growth inhibition against human SNB-19 cells incubated for 48 hrs by sulforhodamine B assay; format: functional
[13] = tested on: 786-0; assay: Antiproliferative activity against human 786-0 cells assessed as cell growth at 0.000001 M incubated for 48 hrs by SRB assay relative to control; format: functional; conditions: read-out: Activity
How it was run: (§1)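 NCI-60 five-dose screen over 10^-4–10^-8 M (10-fold dilutions). Cells grown in RPMI 1640 with 5% FBS and 2 mM L-glutamine, seeded at 5,000–40,000 cells/well and preincubated 24 h. Drug from DMSO stock, 48 h at 37 °C, 5% CO2. Adherent cells TCA-fixed and stained with 0.4% SRB; A515 read. Percent growth = (Ti−Tz)/(C−Tz)×100, or (Ti−Tz)/Tz×100 when Ti<Tz.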

[14] = tested on: NCI-H23; assay: Growth inhibition against human NCI-H23 cells incubated for 48 hrs by sulforhodamine B assay; format: functional
[15] = tested on: HT-29; assay: Antiproliferative activity against human HT-29 cells assessed as cell growth inhibition by measuring lethal concentration incubated for 48 hrs by sulforhodamine B assay; format: functional; conditions: read-out: LC50 (the source's name)
[16] = tested on: HCT-116; assay: Antiproliferative activity against human HCT-116 cells assessed as cell growth at 0.00001 M incubated for 48 hrs by SRB assay relative to control; format: functional; conditions: read-out: Activity
How it was run: (§2)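 NCI-60 five-dose screen (10^-4 to 10^-8 M). Cells grown in RPMI 1640 with 5% FBS and 2 mM L-glutamine, plated at 5,000-40,000 cells/well and preincubated 24 h. Drug given from DMSO stock, then 48 h at 37 °C, 5% CO2. For adherent lines, cells fixed with cold TCA, SRB-stained and read at 515 nm. Percent growth taken against time-zero and untreated control.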

[17] = tested on: A498; assay: Antiproliferative activity against human A498 cells assessed as cell growth at 0.000001 M incubated for 48 hrs by SRB assay relative to control; format: functional; conditions: read-out: Activity; how it was run: as §1
[18] = tested on: Calf thymus DNA; assay: Binding affinity to calf thymus DNA assessed as DNA intercalation by measuring change in melting temperature at 10 uM by thermal denaturation assay; format: nucleic-acid assay; conditions: Bos taurus
[19] = tested on: CAKI-1; assay: Antiproliferative activity against human CAKI-1 cells assessed as cell growth at 0.00001 M incubated for 48 hrs by SRB assay relative to control; format: functional; conditions: read-out: Activity; how it was run: as §1
[20] = tested on: LOX IMVI; assay: Antiproliferative activity against human LOX IMVI cells assessed as cell growth at 0.000001 M incubated for 48 hrs by SRB assay relative to control; format: functional; conditions: read-out: Activity
[21] = tested on: RXF 393; assay: Antiproliferative activity against human RXF 393 cells assessed as cell growth at 0.000001 M incubated for 48 hrs by SRB assay relative to control; format: functional; conditions: read-out: Activity
[22] = tested on: Calf thymus DNA; assay: Displacement of ethidium bromide from calf thymus DNA assessed as quenching constant upto 85 uM by fluorescence based spectroscopic analysis; format: nucleic-acid assay; conditions: Bos taurus
[23] = tested on: NCI-H23; assay: Antiproliferative activity against human NCI-H23 cells assessed as cell growth inhibition by measuring lethal concentration incubated for 48 hrs by sulforhodamine B assay; format: functional; conditions: read-out: LC50 (the source's name)
[24] = tested on: LOX IMVI; assay: Growth inhibition against human LOX IMVI cells incubated for 48 hrs by sulforhodamine B assay; format: functional
[25] = tested on: NCI-H322M; assay: Antiproliferative activity against human NCI-H322M cells assessed as cell growth at 0.00000001 M incubated for 48 hrs by SRB assay relative to control; format: functional; conditions: dose 10 nM, read-out: Activity
[26] = tested on: UO-31; assay: Antiproliferative activity against human UO-31 cells assessed as cell growth at 0.00000001 M incubated for 48 hrs by SRB assay relative to control; format: functional; conditions: dose 10 nM, read-out: Activity
[27] = tested on: HCT-15; assay: Antiproliferative activity against human HCT-15 cells assessed as cell growth at 0.00001 M incubated for 48 hrs by SRB assay relative to control; format: functional; conditions: read-out: Activity; how it was run: as §2
[28] = tested on: HCT-15; assay: Antiproliferative activity against human HCT-15 cells assessed as cell growth inhibition by measuring lethal concentration incubated for 48 hrs by sulforhodamine B assay; format: functional; conditions: read-out: LC50 (the source's name)
[29] = tested on: HL-60; assay: Antiproliferative activity against human HL-60 cells assessed as cell growth at 0.0000001 M incubated for 48 hrs by SRB assay relative to control; format: functional; conditions: dose 100 nM, read-out: Activity; how it was run: as §2
[30] = tested on: NCI-H322M; assay: Antiproliferative activity against human NCI-H322M cells assessed as cell growth at 0.0001 M incubated for 48 hrs by SRB assay relative to control; format: functional; conditions: read-out: Activity
[31] = tested on: NCI-H460; assay: Antiproliferative activity against human NCI-H460 cells assessed as cell growth inhibition by measuring lethal concentration incubated for 48 hrs by sulforhodamine B assay; format: functional; conditions: read-out: LC50 (the source's name)
[32] = tested on: HT-29; assay: Growth inhibition against human HT-29 cells incubated for 48 hrs by sulforhodamine B assay; format: functional
[33] = tested on: DU-145; assay: Growth inhibition against human DU-145 cells incubated for 48 hrs by sulforhodamine B assay; format: functional

Question: For COc1ccc(-c2cn3ccnc3c(-c3ccc4ncn(C5CCCCC5)c4c3)n2)cc1, which growth at 100 µM [1] is on record?
Answer: 19%

Question: And the CC50 [2]?
Answer: > 100 µM

Question: What about the growth at 0.01 µM [3] of the same molecule?
Answer: 87%

Question: And the growth at 0.01 µM [4]?
Answer: 95%

Question: And the CC50 [5]?
Answer: > 100 µM

Question: And the growth at 1 µM [6]?
Answer: 47%

Question: What about the growth at 100 µM [7] of the same molecule?
Answer: 10%

Question: What about the growth at 10 µM [8] of the same molecule?
Answer: 5%

Question: What about the growth at 100 µM [9] of the same molecule?
Answer: -21%

Question: And the growth at 0.1 µM [10]?
Answer: 90%

Question: And the CC50 [11]?
Answer: > 100 µM

Question: What about the GI50 [12] of the same molecule?
Answer: 0.836 µM

Question: And the growth at 1 µM [13]?
Answer: 34%

Question: And the GI50 [14]?
Answer: 2.11 µM

Question: What about the CC50 [15] of the same molecule?
Answer: > 100 µM

Question: And the growth at 10 µM [16]?
Answer: -15%

Question: And the growth at 1 µM [17]?
Answer: 44%

Question: And the ΔTm [18]?
Answer: 22 °C

Question: And the growth at 10 µM [19]?
Answer: 25%

Question: What about the growth at 1 µM [20] of the same molecule?
Answer: 44%

Question: And the growth at 1 µM [21]?
Answer: 57%

Question: What about the Kq [22] of the same molecule?
Answer: 0.82 10^12/M/s

Question: What about the CC50 [23] of the same molecule?
Answer: > 100 µM

Question: And the GI50 [24]?
Answer: 0.741 µM

Question: And the growth at 0.01 µM [25]?
Answer: 92%

Question: What about the growth at 0.01 µM [26] of the same molecule?
Answer: 91%

Question: And the growth at 10 µM [27]?
Answer: 9%

Question: What about the CC50 [28] of the same molecule?
Answer: > 100 µM

Question: What about the growth at 0.1 µM [29] of the same molecule?
Answer: 95%

Question: What about the growth at 100 µM [30] of the same molecule?
Answer: 67%

Question: What about the CC50 [31] of the same molecule?
Answer: > 100 µM

Question: What about the GI50 [32] of the same molecule?
Answer: 0.383 µM

Question: What about the GI50 [33] of the same molecule?
Answer: 1.07 µM

Question: For c1ccc(Cn2cnc3ccc(-c4nc(-c5ccc6c(c5)ncn6C5CCCCC5)cn5ccnc45)cc32)cc1, which growth at 100 µM [1] is on record?
Answer: 7%

Question: What about the CC50 [2] of the same molecule?
Answer: > 100 µM

Question: And the growth at 0.01 µM [3]?
Answer: 84%

Question: And the growth at 0.01 µM [4]?
Answer: 98%

Question: What about the CC50 [5] of the same molecule?
Answer: 6.12 µM

Question: And the growth at 1 µM [6]?
Answer: 89%

Question: And the growth at 100 µM [7]?
Answer: -7%

Question: What about the growth at 10 µM [8] of the same molecule?
Answer: -10%

Question: And the growth at 100 µM [9]?
Answer: 9%

Question: What about the growth at 0.1 µM [10] of the same molecule?
Answer: 91%

Question: What about the CC50 [11] of the same molecule?
Answer: > 100 µM

Question: What about the GI50 [12] of the same molecule?
Answer: 4.54 µM

Question: And the growth at 1 µM [13]?
Answer: 46%

Question: What about the GI50 [14] of the same molecule?
Answer: 1.88 µM

Question: And the CC50 [15]?
Answer: > 100 µM

Question: What about the growth at 10 µM [16] of the same molecule?
Answer: -74%

Question: What about the growth at 1 µM [17] of the same molecule?
Answer: 97%

Question: And the ΔTm [18]?
Answer: 12 °C

Question: What about the growth at 10 µM [19] of the same molecule?
Answer: 17%

Question: What about the growth at 1 µM [20] of the same molecule?
Answer: 88%

Question: And the growth at 1 µM [21]?
Answer: 62%

Question: What about the Kq [22] of the same molecule?
Answer: 0.74 10^12/M/s

Question: And the CC50 [23]?
Answer: 1.33 µM

Question: What about the GI50 [24] of the same molecule?
Answer: 1.64 µM

Question: And the growth at 0.01 µM [25]?
Answer: 97%

Question: And the growth at 0.01 µM [26]?
Answer: 91%

Question: What about the growth at 10 µM [27] of the same molecule?
Answer: -13%

Question: What about the CC50 [28] of the same molecule?
Answer: > 100 µM

Question: What about the growth at 0.1 µM [29] of the same molecule?
Answer: 113%

Question: What about the growth at 100 µM [30] of the same molecule?
Answer: 14%

Question: And the CC50 [31]?
Answer: > 100 µM

Question: And the GI50 [32]?
Answer: 1.89 µM

Question: And the GI50 [33]?
Answer: 3.04 µM
